SR-BI HDL uptake – mouse SR-BI HDL lipid transfer inhibition. 320,000 compounds, 0.96% hits. inhibition, % at 12.5 µM. AID 488896. Q61009. ldlA[mSR-BI] CHO cells, DiI-HDL uptake fluorescence, 3 h;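 active = mean replicate inhibition of at least 70% and a set share of replicates each scoring 70 or more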;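 also: 0% = median of neutral control wells and 100% = median of positive control wells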
CDK5 inh – inhibitors of human CDK5/p35 kinase; Q00535+Q15078; Recombinant CDK5/p35, ADP-Glo luminescence, 60 min; inhibition, % at 10 µM; 330,000 compounds, 0.01% hits; AID 488839;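 active = highest replicate inhibition of at least 50% and at least 75% of replicates reaching 50%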;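 also: plate controls were DMSO neutral control for no effect and GW8510 at 10 µM for full effect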
Target sequence (Q00535 whole entry, looked up): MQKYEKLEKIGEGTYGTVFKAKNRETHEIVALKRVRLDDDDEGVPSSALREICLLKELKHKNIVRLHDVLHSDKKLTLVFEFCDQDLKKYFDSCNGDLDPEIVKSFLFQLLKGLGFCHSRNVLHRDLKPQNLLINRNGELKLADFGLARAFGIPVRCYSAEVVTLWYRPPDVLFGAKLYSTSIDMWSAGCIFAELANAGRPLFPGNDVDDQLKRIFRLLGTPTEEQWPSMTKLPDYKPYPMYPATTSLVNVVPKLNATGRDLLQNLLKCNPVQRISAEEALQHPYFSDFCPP
Target sequence (Q15078 whole entry, looked up): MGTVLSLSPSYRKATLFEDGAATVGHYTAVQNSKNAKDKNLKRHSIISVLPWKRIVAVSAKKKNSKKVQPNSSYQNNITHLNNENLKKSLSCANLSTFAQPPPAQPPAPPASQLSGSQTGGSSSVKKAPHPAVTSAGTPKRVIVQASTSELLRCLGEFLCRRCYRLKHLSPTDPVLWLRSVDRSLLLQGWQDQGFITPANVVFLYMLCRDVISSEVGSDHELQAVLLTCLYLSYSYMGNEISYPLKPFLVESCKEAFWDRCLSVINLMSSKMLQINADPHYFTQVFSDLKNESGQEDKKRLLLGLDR
dFosB act-1 – mouse delta FosB homodimer activation; P13346; purified delta FosB, TAMRA-CDK5 oligo fluorescence polarization; percent of positive-control signal above neutral wells; activation, % at 25 µM; 340,000 compounds, 0.99% hits; AID 493131;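 active = mean activation above about 17%, with every replicate also reaching it, limit read from the data, passing the limit was not always enough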
NSD2 HMT inh – blocks human histone methyltransferase NSD2 | NSD2 peptide methylation, AlphaScreen, 120 min | inhibition, % at 12.5 µM | AID 743445 | 310,000 compounds, 0.54% hits
DYRK1A inh – Dyrk1A (rat) kinase inhibition | ADP-Glo luminescence, NFATc1 peptide | inhibition, % at 12.5 µM | 310,000 compounds, 0.43% hits | AID 504441;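 also: plate controls were vehicle with enzyme for no effect and no enzyme for full effect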
SR-BI DiI-HDL act – activators of SR-BI mediated HDL lipid uptake | CHO ldlA[mSR-BI] cells, DiI-HDL uptake fluorescence, 3 h; 100 = double the neutral-control signal | activation, % at 12.5 µM | 320,000 compounds, 0.096% hits | AID 504775;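 active = mean replicate activation of at least 60% and every replicate at or above 60%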;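 also: 0% = median plate neutral-control signal and 100% = twice that signal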
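System: CHO ldlA[mSR-BI] cells / Medium: HEPES-buffered (25 mM, pH 7.4) F12 plus 0.5% BSA / Probe or stimulus: labelled HDL, 10 µg/mL / Doses: single compound concentration, delivered by pin transfer / Schedule: 3 h, 37 °C / Measured by: DiI fluorescence, bottom read / Measure: cell-associated DiI fluorescence as measure of HDL uptake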
dFosB act-2 – delta FosB (mouse) homodimer activation. shares compounds with dFosB act-1. purified delta FosB, TAMRA-CDK5 oligo fluorescence polarization; normalised: neutral wells 0, positive control 100. activation, % at 24.9 µM. 2,400 tested, under 10 active. AID 588690;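 active = highest replicate activation at or above 34% and every replicate reaching that threshold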;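 also: higher polarization means more probe DNA bound by delta FosB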
* hit, by the source's call. A selection: hits, their analogues and other compounds. The true share with any hit is near 2.5%. Rule as the data show it, unless noted: active = inhibition above about 50%; inactive = the rest.

`CC(C)CN(C(=O)COC(=O)CCCc1c[nH]c2ccccc12)c1c(N)n(Cc2ccccc2)c(=O)[nH]c1=O` gave SR-BI HDL uptake 34, CDK5 inh 0, dFosB act-1 7, NSD2 HMT inh 0, DYRK1A inh 3 and SR-BI DiI-HDL act -34.
Screening COc1ccc(OCC(=O)Nc2nc3ccc(NC(C)=O)cc3s2)cc1 returned SR-BI HDL uptake 42, CDK5 inh -6, dFosB act-1 23*, NSD2 HMT inh 0, DYRK1A inh 0, SR-BI DiI-HDL act -42 and dFosB act-2 8.
COc1cc(OC)cc(-c2c(C#Cc3ccsc3)c3cc(-c4ccccc4OC)ccc3n2C)c1 was read as SR-BI HDL uptake 35, CDK5 inh -1, dFosB act-1 -9, DYRK1A inh -1 and SR-BI DiI-HDL act -35.
Cc1ccc(CNC(=O)c2cc3c(=O)n4ccccc4nc3n(Cc3ccco3)c2=N)cc1 was read as SR-BI HDL uptake 6, CDK5 inh -1, dFosB act-1 25*, NSD2 HMT inh -1, DYRK1A inh 1, SR-BI DiI-HDL act -6 and dFosB act-2 0.
`COC(=O)c1ccc(NC(=O)CN2C(=O)NC3(CCC(C)CC3)C2=O)cc1` (stereo unspecified) gave SR-BI HDL uptake -10, CDK5 inh 0, dFosB act-1 18*, NSD2 HMT inh -11, SR-BI DiI-HDL act 10 and dFosB act-2 3.
`Cc1ccc(-n2c(SCC(=O)c3ccccc3Br)nnc2-c2ccncc2)cc1` gave NSD2 HMT inh 1.
`O=C(CN1CCN(c2nc(-c3ccccc3)cs2)CC1)Nc1ccc(Cl)c(Cl)c1` gave NSD2 HMT inh -1.
`O=C(Nc1ncn[nH]1)c1cc(S(=O)(=O)Nc2cccc(C(F)(F)F)c2)ccc1Cl` gave SR-BI HDL uptake -13, CDK5 inh 0, dFosB act-1 58*, NSD2 HMT inh -3, SR-BI DiI-HDL act 13 and dFosB act-2 1.
`COc1ccc(Nc2nnc(SCC(=O)/C=C3/N(C)c4ccccc4C3(C)C)s2)cc1` gave SR-BI HDL uptake 10, CDK5 inh 0, dFosB act-1 43*, NSD2 HMT inh -1, DYRK1A inh -1, SR-BI DiI-HDL act -10 and dFosB act-2 1.
For Cc1ccccc1C(=O)Nc1nnc(CC(=O)N/N=C/c2ccncc2)s1 the results were SR-BI HDL uptake 13, CDK5 inh 1, dFosB act-1 38*, NSD2 HMT inh -1, SR-BI DiI-HDL act -13 and dFosB act-2 0.
`Cc1cc(N2CCN(C)CC2)nc2ccc(NC(=S)N3CCN(c4cccc(Cl)c4)CC3)cc12` gave SR-BI HDL uptake 0, CDK5 inh 1, dFosB act-1 51*, NSD2 HMT inh -2, DYRK1A inh -3, SR-BI DiI-HDL act 0 and dFosB act-2 5.
Screening O=C(O)c1cc2ccccc2c2c1C(=O)c1ccccc1-2 returned NSD2 HMT inh -2.
COc1cccc(C2NC(=S)N(Cc3ccccc3)C(C)=C2C(C)=O)c1 (stereo unspecified) was read as NSD2 HMT inh -1.
For Cc1nnc(SC(C)C(=O)N(C)C2CCCCC2)n1N (stereo unspecified) the results were SR-BI HDL uptake -25, CDK5 inh 0, dFosB act-1 -1, NSD2 HMT inh 1, DYRK1A inh -2 and SR-BI DiI-HDL act 25.
For Cc1cccc2c1CCC1CN(Cc3ccccc3)S(=O)(=O)N21 (stereo unspecified) the results were NSD2 HMT inh 10.
`C#CCn1c(=NC(=O)c2ccc(S(=O)(=O)N3CCCc4ccccc43)cc2)sc2cc(S(N)(=O)=O)ccc21` gave SR-BI HDL uptake 10, CDK5 inh 0, dFosB act-1 59*, DYRK1A inh -1, SR-BI DiI-HDL act -10 and dFosB act-2 2.
`Cc1cc(OCC(=O)N2CCN(c3cccc(Cl)c3)CC2)c2c(C)c(C)c(=O)oc2c1` gave SR-BI HDL uptake -21, CDK5 inh 0, dFosB act-1 39*, NSD2 HMT inh -3, DYRK1A inh 2, SR-BI DiI-HDL act 21 and dFosB act-2 0.
For C=CCn1c(Cc2cccs2)nnc1SCC(=O)Nc1ccc(OCc2ccccc2)cc1 the results were NSD2 HMT inh -2.
`Cc1ccc(OCC(=O)NNC(=O)Nc2ccc(Cl)cc2)c(Br)c1` gave SR-BI HDL uptake -23, CDK5 inh 0, dFosB act-1 23*, NSD2 HMT inh -3, DYRK1A inh 0, SR-BI DiI-HDL act 23 and dFosB act-2 1.
COc1ccc(-c2ccc(=O)n(CC(=O)Nc3ccc4c(c3)OCCO4)n2)cc1 was read as SR-BI HDL uptake -18, CDK5 inh 0, dFosB act-1 22*, NSD2 HMT inh 1, DYRK1A inh 3, SR-BI DiI-HDL act 18 and dFosB act-2 -3.
Screening CS(=O)(=O)Nc1cccc(-c2cc(NC=O)c3ncc(-c4ccc(F)cc4)n3c2)c1 returned NSD2 HMT inh -2.
COc1cccc(OCCNC(=O)Nc2cc(F)c(F)cc2Cl)c1 was read as SR-BI HDL uptake -16, CDK5 inh 0, dFosB act-1 74*, NSD2 HMT inh -6, DYRK1A inh -6, SR-BI DiI-HDL act 16 and dFosB act-2 -1.
`O=C(Nc1cccc(-c2nc3cccnc3s2)c1)c1ccc(Cl)nc1` gave SR-BI HDL uptake 43, CDK5 inh -3, dFosB act-1 27*, NSD2 HMT inh 5, DYRK1A inh 5, SR-BI DiI-HDL act -43 and dFosB act-2 -1.
Screening NS(=O)(=O)c1ccc(C(=O)Nc2ccc(-c3nc4cccnc4s3)cc2)cc1 returned SR-BI HDL uptake 9, CDK5 inh -2, dFosB act-1 43*, NSD2 HMT inh 1, DYRK1A inh -3, SR-BI DiI-HDL act -9 and dFosB act-2 6.
Screening CC(C)C[C@@H](CN1CCCC1CN1C(=S)NC[C@@H]1Cc1ccc(O)cc1)N1C[C@H](Cc2ccc(O)cc2)N(CC2CCCCCC2)C1=S (stereo partly specified) returned SR-BI HDL uptake -61, CDK5 inh 1, dFosB act-1 21*, SR-BI DiI-HDL act inconclusive and dFosB act-2 2.
For CC1CCc2nc3ccccc3c(C(=O)OCC(=O)N(C)C3CCS(=O)(=O)C3)c2C1 (stereo unspecified) the results were SR-BI HDL uptake 45, CDK5 inh 1, dFosB act-1 -13, NSD2 HMT inh 1 and SR-BI DiI-HDL act -45.

Screens from PubChem BioAssay.
